What all share (format): functional, Mus musculus
For one assay, the system named is L1210. Put plainly: Median survival time of L1210 cell line after a dose of 20 mg/kg administered intraperitoneally on Q01Dx01 treatment schedule. Particulars: route intraperitoneal. Summed up:
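L1210 leukaemia: DBA/2 mice inoculated ip with 10^5 cells on day 0, with ip drug in 0.15 M NaCl saline on the stated schedule. The read-out was median survival time in days, with toxicity taken as survivors on day 5. T/C% = treated MST/control MST × 100; >125% is considered significant.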

Another assay has as its system P388. Description: Number of survivors of P388 lymphocytic leukemia cell line on day 5/ number of treated mice at a dose of 1 i.v. injection of 2.5 mg/kg on Q01Dx01 treatment schedule; 9/10. The settings on record: route intravenous.
The test system of a further assay is Sarcoma-180. Description: MST of treated animal over control when administered at a dose of 10 mg/kg intraperitoneally on Q01Dx01 treatment schedule in sarcoma 180 cell lines. The settings on record: route intraperitoneal. In short, it runs like this:
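Sarcoma 180: Swiss mice inoculated ip with 10^6 cells on day 0, with single ip injection of drug in 0.15 M NaCl saline. Median survival time was recorded in days, with toxicity taken as survivors on day 5. T/C% = treated MST/control MST × 100; >125% is considered significant.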

Structures are written as SMILES.

Turning to `O=C1C(N2CC2)=C(N2CC2)C(=O)c2ncncc21`, the MST in the assay with L1210 turned out to be 9.4 days. In addition, in the assay on P388, the “Toxicity Survivors” value is given as 9. In addition, in the assay on Sarcoma-180, the T/C is on record as 109%.

The record behind these values is ChEMBL document CHEMBL1122504, “Heterocyclic Quinones. 4. A new highly cytotoxic drug: 6,7-bis(1-aziridinyl)-5,8-quinazolinedione” (1983).
